# From ChEMBL document CHEMBL3297654, “Synthesis, antimicrobial and cytotoxic activities, and structure-activity relationships of gypsogenin derivatives against human cancer cells” (Eur J Med Chem, 2014)
# Activity calls are given as the source filed them. The calls are words filed in the database; no cut-off is given here.
# Key:
# Micrococcus luteus [1] = test: Antimicrobial activity against Micrococcus luteus ATCC 9341 assessed as zone of inhibition at 15 mg for 24 hrs at 30 degC by disk diffusion test; type: functional; details: ATCC 9341, 24 h, read-out: DIZ
# Enterococcus faecalis [2] = test: Antimicrobial activity against Enterococcus faecalis ATCC 29212 assessed as zone of inhibition at 15 mg for 24 hrs at 37 degC by disk diffusion test; type: functional, organism-based
# Bacillus subtilis [3] = test: Antimicrobial activity against Bacillus subtilis ATCC 6633 assessed as zone of inhibition at 15 mgby disk diffusion test; type: functional
# Escherichia coli = test: Antimicrobial activity against Escherichia coli ATCC 25922 assessed as zone of inhibition at 10 mg for 24 hrs at 37 degC by disk diffusion test; type: functional, organism-based
# Salmonella typhimurium = test: Antimicrobial activity against Salmonella typhimurium ATCC 14028 assessed as zone of inhibition at 10 mg for 24 hrs at 37 degC by disk diffusion test; type: functional; details: Salmonella enterica subsp. enterica serovar Typhimurium
# Micrococcus luteus [4] = test: Antimicrobial activity against Micrococcus luteus ATCC 9341 assessed as zone of inhibition at 10 mg for 24 hrs at 30 degC by disk diffusion test; type: functional
# Staphylococcus aureus = test: Antimicrobial activity against Staphylococcus aureus ATCC 25923 assessed as zone of inhibition at 10 mg for 24 hrs at 37 degC by disk diffusion test; type: functional
# [5] = test system: Staphylococcus epidermidis; test: Antimicrobial activity against Staphylococcus epidermidis ATCC 12228 assessed as zone of inhibition at 10 mg for 24 hrs at 37 degC by disk diffusion test; type: functional
# Klebsiella pneumoniae = test: Antimicrobial activity against Klebsiella pneumoniae ATCC 13882 assessed as zone of inhibition at 10 mg for 24 hrs at 37 degC by disk diffusion test; type: functional, organism-based
# Outline: (§1)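 Agar well diffusion following NCCLS disc susceptibility guidance. Compounds were held as 1000 µg/mL stocks in DMSO. Broth cultures (18–24 h) were adjusted to 0.5 McFarland (1×10^8 cells/mL) and spread on Mueller Hinton agar. A 6 mm well was cut and filled with 30 µL compound. Plates were incubated 24 h at 37 °C, and the inhibition zone diameter was measured in mm.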
# Pseudomonas aeruginosa = test: Antimicrobial activity against Pseudomonas aeruginosa ATCC 35032 assessed as zone of inhibition at 10 mg for 24 hrs at 37 degC by disk diffusion test; type: functional, organism-based; outline: as §1
# Proteus vulgaris = test: Antimicrobial activity against Proteus vulgaris ATCC 33420 assessed as zone of inhibition at 10 mg by disk diffusion test; type: functional, organism-based
# Enterococcus faecalis [6] = test: Antimicrobial activity against Enterococcus faecalis ATCC 29212 assessed as zone of inhibition at 10 mg for 24 hrs at 37 degC by disk diffusion test; type: functional; outline: as §1
# Bacillus cereus = test: Antimicrobial activity against Bacillus cereus ATCC 11778 assessed as zone of inhibition at 10 mg for 24 hrs at 30 degC by disk diffusion test; type: functional, organism-based
# Outline: (§2)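 Well diffusion on Mueller Hinton agar per NCCLS disc susceptibility tests. DMSO stocks were 1000 µg/mL. Bacterial broth cultures (18–24 h) were adjusted to 0.5 McFarland, about 1×10^8 cells/mL. A 6 mm well received 30 µL compound. Incubation was 24 h at 30 °C, and zone diameters were read in mm. B. thuringiensis was a fecal clinical isolate grown in nutrient broth.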
# Bacillus subtilis [7] = test: Antimicrobial activity against Bacillus subtilis ATCC 6633 assessed as zone of inhibition at 10 mg by disk diffusion test; type: functional, organism-based
# Bacillus thuringiensis = test: Antimicrobial activity against Bacillus thuringiensis assessed as zone of inhibition at 10 mg for 24 hrs at 30 degC by disk diffusion test; type: functional, organism-based; outline: as §2
# HL-60 [8] = test: Antiproliferative activity against human HL60 cells after 24 and 72 hrs by MTT assay; type: functional, cell-based
# Outline: (§3)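 ATCC human cell lines are kept in RPMI, DMEM or McCoy's 5A with 10–15% heat-inactivated FCS at 37 °C and 5% CO2. They are seeded at 1×10^4–1×10^5 cells/mL in 48-well plates and exposed to 0.5, 10, 20 or 40 µM. Viability is read by MTT (590 nm) at 24 and 72 h. Growth is expressed relative to untreated cells and IC50 is fitted, in triplicate.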
# HT-29 [9] = test: Antiproliferative activity against human HT-29 cells after 24 and 72 hrs by MTT assay; type: functional, cell-based; outline: as §3
# Caco-2 [10] = test: Antiproliferative activity against human Caco2 cells after 24 and 72 hrs by MTT assay; type: functional, cell-based; outline: as §3
# [11] = Antiproliferative activity against human Saos2 cells after 24 and 72 hrs by MTT assay; type: functional, cell-based; details: SAOS-2; outline: as §3
# MCF7 [12] = test: Antiproliferative activity against human MCF7 cells after 24 and 72 hrs by MTT assay; type: functional, cell-based; outline: as §3
# HeLa [13] = test: Antiproliferative activity against human HeLa cells after 24 and 72 hrs by MTT assay; type: functional, cell-based; outline: as §3
# HL-60 [14] = test: Induction of apoptosis in human HL60 cells at 0.5 uM after 48 hrs by Hoechst 33258/propidium iodide staining based phase contrast microscopic analysis; type: functional
# Outline: (§4)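 Cells in 48-well plates treated with 0.5, 10, 20 or 40 µM for 24 and 48 h. Values are read at 48 h, 20 µM for test agents and 0.5 µM for controls. Staining is Hoechst 33258/propidium iodide double staining with fluorescence microscopy. Blue nuclei are viable or early-to-mid apoptotic, and pink nuclei are late apoptotic or necrotic. Apoptosis and necrosis are scored from chromatin condensation as % of cells. Cells are grown at 37 °C in 5% CO2 in RPMI, DMEM or McCoy's 5A with 10–15% heat-inactivated FCS.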
# HT-29 [15] = test: Induction of apoptosis in human HT-29 cells at 0.5 uM after 48 hrs by Hoechst 33258/propidium iodide staining based phase contrast microscopic analysis; type: functional; outline: as §4
# Caco-2 [16] = test: Induction of apoptosis in human Caco2 cells at 0.5 uM after 48 hrs by Hoechst 33258/propidium iodide staining based phase contrast microscopic analysis; type: functional; outline: as §4
# SAOS-2 [17] = test: Induction of apoptosis in human Saos2 cells at 0.5 uM after 48 hrs by Hoechst 33258/propidium iodide staining based phase contrast microscopic analysis; type: functional; outline: as §4
# MCF7 [18] = test: Induction of apoptosis in human MCF7 cells at 0.5 uM after 48 hrs by Hoechst 33258/propidium iodide staining based phase contrast microscopic analysis; type: functional; outline: as §4
# HeLa [19] = test: Induction of apoptosis in human HeLa cells at 0.5 uM after 48 hrs by Hoechst 33258/propidium iodide staining based phase contrast microscopic analysis; type: functional; outline: as §4
# HL-60 [20] = test: Induction of necrosis in human HL60 cells at 0.5 uM after 48 hrs by Hoechst 33258/propidium iodide staining based phase contrast microscopic analysis; type: functional; outline: as §4
# HT-29 [21] = test: Induction of necrosis in human HT-29 cells at 0.5 uM after 48 hrs by Hoechst 33258/propidium iodide staining based phase contrast microscopic analysis; type: functional; outline: as §4
# Caco-2 [22] = test: Induction of necrosis in human Caco2 cells at 0.5 uM after 48 hrs by Hoechst 33258/propidium iodide staining based phase contrast microscopic analysis; type: functional; outline: as §4
# SAOS-2 [23] = test: Induction of necrosis in human Saos2 cells at 0.5 uM after 48 hrs by Hoechst 33258/propidium iodide staining based phase contrast microscopic analysis; type: functional; outline: as §4
# MCF7 [24] = test: Induction of necrosis in human MCF7 cells at 0.5 uM after 48 hrs by Hoechst 33258/propidium iodide staining based phase contrast microscopic analysis; type: functional; outline: as §4
# HeLa [25] = test: Induction of necrosis in human HeLa cells at 0.5 uM after 48 hrs by Hoechst 33258/propidium iodide staining based phase contrast microscopic analysis; type: functional; outline: as §4
# Cyberlindnera jadinii = test: Antimicrobial activity against Candida utilis ATCC 9950 assessed as zone of inhibition at 100 mg for 24 hrs at 30 degC by disk diffusion test; type: functional, organism-based
# Outline: (§5)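 Yeast well-diffusion assay on Mueller Hinton agar following NCCLS disc susceptibility procedure. Compound stocks were 1000 µg/mL in DMSO. Yeast broth cultures (18–24 h) were adjusted to 0.5 McFarland, about 1×10^6 cells/mL. A 6 mm well was loaded with 30 µL compound. Plates were incubated at 30 °C for 24 h, and inhibition zones were measured in mm. C. glabrata and C. tropicalis were precultured in malt extract broth.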
# Candida tropicalis = test: Antimicrobial activity against Candida tropicalis assessed as zone of inhibition at 100 mg for 24 hrs at 30 degC by disk diffusion test; type: functional, organism-based; outline: as §5
# Nakaseomyces glabratus = test: Antimicrobial activity against Candida glabrata assessed as zone of inhibition at 100 mg for 24 hrs at 30 degC by disk diffusion test; type: functional, organism-based; outline: as §5
# Saccharomyces cerevisiae = test: Antimicrobial activity against Saccharomyces cerevisiae ATCC 9763 assessed as zone of inhibition at 100 mg for 24 hrs at 30 degC by disk diffusion test; type: functional, organism-based; outline: as §5
molecule,measurement,setting,value
CC[C@H]1OC(=O)[C@H](C)[C@@H](O[C@H]2C[C@@](C)(OC)[C@@H](O)[C@H](C)O2)[C@H](C)[C@@H](O[C@@H]2O[C@H](C)C[C@H](N(C)C)[C@H]2O)[C@](C)(O)C[C@@H](C)C(=O)[C@H](C)[C@@H](O)[C@]1(C)O [ERYTHROMYCIN],zone of inhibition at 15000 µg/disc,Micrococcus luteus [1],30 mm
same,diameter of the inhibition zone (DIZ),Enterococcus faecalis [2],inactive
same,diameter of the inhibition zone (DIZ),Bacillus subtilis [3],25 mm
GENTAMICIN,inhibition zone (IZ),Escherichia coli,21 mm
same,inhibition zone (IZ),Salmonella typhimurium,16 mm
same,inhibition zone (IZ),Micrococcus luteus [4],15 mm
same,inhibition zone (IZ),Staphylococcus aureus,20 mm
same,inhibition zone (IZ),[5],17 mm
same,inhibition zone (IZ),Klebsiella pneumoniae,19 mm
same,inhibition zone (IZ),Pseudomonas aeruginosa,20 mm
same,inhibition zone (IZ),Proteus vulgaris,24 mm
same,inhibition zone (IZ),Enterococcus faecalis [6],11 mm
same,inhibition zone (IZ),Bacillus cereus,24 mm
same,inhibition zone (IZ),Bacillus subtilis [7],20 mm
same,inhibition zone (IZ),Bacillus thuringiensis,21 mm
CC(=O)O[C@H]1C(=O)[C@@]2(C)[C@H]([C@H](OC(=O)c3ccccc3)[C@]3(O)C[C@H](OC(=O)[C@H](O)[C@@H](NC(=O)c4ccccc4)c4ccccc4)C(C)=C1C3(C)C)[C@]1(OC(C)=O)CO[C@@H]1C[C@@H]2O [PACLITAXEL],IC50,HL-60 [8],320 nM
same,IC50,HT-29 [9],290 nM
same,IC50,Caco-2 [10],310 nM
same,IC50,[11],350 nM
same,IC50,MCF7 [12],330 nM
same,IC50,HeLa [13],290 nM
same,Activity,HL-60 [14],53%
same,Activity,HT-29 [15],52%
same,Activity,Caco-2 [16],52%
same,Activity,SAOS-2 [17],42%
same,Activity,MCF7 [18],50%
same,Activity,HeLa [19],44%
same,Activity,HL-60 [20],0%
same,Activity,HT-29 [21],2%
same,Activity,Caco-2 [22],2%
same,Activity,SAOS-2 [23],1%
same,Activity,MCF7 [24],1%
same,Activity,HeLa [25],2%
NYSTATIN,inhibition zone (IZ),Cyberlindnera jadinii,21 mm
same,inhibition zone (IZ),Candida tropicalis,15 mm
same,inhibition zone (IZ),Nakaseomyces glabratus,16 mm
same,inhibition zone (IZ),Saccharomyces cerevisiae,15 mm
